Measured values: ChEMBL document CHEMBL3525910, “Pharmacokinetics of oral D-serine in D-amino acid oxidase knockout mice” (Drug Metab Dispos, 2012)

What was measured:
Type in all cases: ADME, organism-based
[1] = Tmax in wild-type mouse at 30 mg/kg, po in presence of CBIO; set-up: dose 30 mg/kg, route oral; settings: in vivo
Method in brief: (§1)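 Mice (wild-type 129SvEv or DAAO knockout; n = 3–6 per time point, n = 2 at 120 and 240 min for the group also given CBIO 30 mg/kg in 10% DMSO/0.9% saline) dosed orally, 10 ml/kg, with D-serine 30 mg/kg. Cardiac-puncture blood taken at 30, 60, 120, 240 min into heparin tubes and spun to plasma. Methanol extraction, derivatization, then HPLC fluorescence (ex 344/em 443 nm). Parameters from noncompartmental analysis.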

[2] = Cmax in DAAO knockout mouse at 30 mg/kg, po; set-up: dose 30 mg/kg, route oral; settings: in vivo; method in brief: as §1
[3] = system: Cortex; assay: Drug uptake in wild-type mouse cortex at 30 mg/kg, po after 1 hr; set-up: dose 30 mg/kg, route oral; settings: in vivo
Method in brief: (§2)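 Wild-type or DAAO knockout mice were given D-serine 30 mg/kg orally. At 1 h, cerebellum and frontal cortex were excised, weighed and frozen at −80°C. Tissue was homogenized and sonicated in 20 volumes (w/v) methanol and spun at 50,000g for 15 min at 4°C. The supernatant was dried, derivatized for 2 min at room temperature, and D-serine was quantified by C18 HPLC with fluorescence detection.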

[4] = system: Cerebellum; assay: Drug uptake in wild-type mouse cerebellum at 30 mg/kg, po after 1 hr; set-up: dose 30 mg/kg, route oral; settings: in vivo; method in brief: as §2
[5] = AUC (0 to infinity) in wild-type mouse at 30 mg/kg, po; set-up: time infinity, dose 30 mg/kg, route oral; settings: plasma; method in brief: as §1
[6] = Elimination half life in DAAO knockout mouse at 30 mg/kg, po; set-up: dose 30 mg/kg, route oral; settings: in vivo, read-out: beta t1/2
Method in brief: (§3)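 DAAO knockout mice were dosed orally (10 ml/kg) with D-serine 30 mg/kg, n = 3–6 per time point, and plasma was taken at 30–240 min. D-serine was measured by methanol extraction, derivatization and reversed-phase HPLC with fluorescence detection. Cmax and Tmax are observed values. t½ = 0.693/λz with uniform weighting. AUClast is by the log-linear trapezoidal rule, with variance by Bailer's method.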

[7] = system: Cortex; assay: Drug uptake in DAAO knockout mouse cortex at 30 mg/kg, po after 1 hr; set-up: dose 30 mg/kg, route oral; settings: in vivo; method in brief: as §2
[8] = Cmax in wild-type mouse at 30 mg/kg, po in presence of CBIO; set-up: dose 30 mg/kg, route oral; settings: in vivo; method in brief: as §1
[9] = Tmax in DAAO knockout mouse at 30 mg/kg, po; set-up: dose 30 mg/kg, route oral; settings: in vivo; method in brief: as §1
[10] = AUC (0 to infinity) in wild-type mouse at 30 mg/kg, po in presence of CBIO; set-up: time infinity, dose 30 mg/kg, route oral; settings: plasma; method in brief: as §1
[11] = AUC (0 to last) in wild-type mouse at 30 mg/kg, po in presence of CBIO; set-up: time 0 - last, dose 30 mg/kg, route oral; settings: plasma; method in brief: as §1
[12] = system: Cerebellum; assay: Drug uptake in DAAO knockout mouse cerebellum at 30 mg/kg, po after 1 hr; set-up: dose 30 mg/kg, route oral; settings: in vivo; method in brief: as §2
[13] = Cmax in wild-type mouse at 30 mg/kg, po; set-up: dose 30 mg/kg, route oral; settings: in vivo; method in brief: as §1
[14] = Elimination half life in wild-type mouse at 30 mg/kg, po; set-up: dose 30 mg/kg, route oral; settings: in vivo, read-out: beta t1/2 (converted); method in brief: as §1
[15] = Elimination half life in wild-type mouse at 30 mg/kg, po in presence of CBIO; set-up: dose 30 mg/kg, route oral; settings: in vivo, read-out: beta t1/2 (converted); method in brief: as §1
[16] = Tmax in wild-type mouse at 30 mg/kg, po; set-up: dose 30 mg/kg, route oral; settings: in vivo; method in brief: as §1
[17] = AUC (0 to last) in DAAO knockout mouse at 30 mg/kg, po; set-up: time 0 - last, dose 30 mg/kg, route oral; settings: plasma; method in brief: as §3
[18] = AUC (0 to last) in wild-type mouse at 30 mg/kg, po; set-up: time 0 - last, dose 30 mg/kg, route oral; settings: plasma; method in brief: as §1

Tmax [1]: 1 h
Cmax [2]: 27800 ng/mL
Drug uptake [3]: Active
Drug uptake [4]: Not Active
AUC(0-inf) [5]: 46000 ng·h/mL
half-life [6]: > 10 h
Drug uptake [7]: Active
Cmax [8]: 24300 ng/mL
Tmax [9]: 2.7 h
AUC(0-inf) [10]: 80900 ng·h/mL
AUC(0-t) [11]: 65800 ng·h/mL
Drug uptake [12]: Active
Cmax [13]: 19600 ng/mL
half-life [14]: 1.2 h
half-life [15]: 1.5 h
Tmax [16]: 0.7 h
AUC(0-t) [17]: 95800 ng·h/mL
AUC(0-t) [18]: 40600 ng·h/mL
SMILES: N[C@H](CO)C(=O)O [(D)-SERINE]
